Rows were chosen to be rich in hits. Some 9.6% of all compounds tested hit in one or more screens of this group.
TNAP inh hi DEA: inhibitors of human TNAP at high phosphate acceptor concentration | P05186 | purified TNAP, CDP-star luminescence, 1 M DEA | inhibition, % at 20 µM | 200,000 compounds, 0.03% hits;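 active = over 50% inhibition of tissue-nonspecific alkaline phosphatase at 20 µM in the single-dose screen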
Target sequence (P05186 whole entry, looked up): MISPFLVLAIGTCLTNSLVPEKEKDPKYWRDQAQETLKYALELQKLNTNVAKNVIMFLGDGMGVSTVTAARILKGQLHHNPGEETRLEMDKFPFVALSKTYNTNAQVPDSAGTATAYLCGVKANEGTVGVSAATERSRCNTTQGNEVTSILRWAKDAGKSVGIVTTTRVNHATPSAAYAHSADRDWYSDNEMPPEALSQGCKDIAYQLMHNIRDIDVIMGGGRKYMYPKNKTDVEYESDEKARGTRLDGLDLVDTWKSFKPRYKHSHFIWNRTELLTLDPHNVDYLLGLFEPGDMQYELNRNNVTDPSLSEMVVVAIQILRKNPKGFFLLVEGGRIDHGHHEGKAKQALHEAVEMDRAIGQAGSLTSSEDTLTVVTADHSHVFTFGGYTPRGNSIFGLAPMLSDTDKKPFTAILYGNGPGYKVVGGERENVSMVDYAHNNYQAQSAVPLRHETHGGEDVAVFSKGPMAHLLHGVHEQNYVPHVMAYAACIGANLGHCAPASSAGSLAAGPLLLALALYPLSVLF
L major viab: reduces viability of Leishmania major promastigotes; inhibition, % at 10 µM; resazurin fluorescence viability; 200,000 compounds, 9% hits; in the data active = inhibition above about 50%;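 note: promastigotes grown with compound for 44 hours at 28 °C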
PTEN del growth: suppresses growth of cells with PTEN deletion; HCT116 PTEN-null viability, CellTiter-Glo, 60 h; stronger effect = lower value; AID 827; 140,000 compounds, 1.2% hits; viability, % at 10 µM;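 active = viability at or below a set limit, 4 SD under the median of all tested compounds, cut at about 3.7% in these data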;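 note: PTEN knockout HCT116 line with beta catenin targeted HCT116 as companion control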
bCat KO growth: beta-catenin-lacking colon tumor cell growth suppression | HCT116 beta-catenin knockout viability, CellTiter-Glo, 60 h; stronger effect = lower value | viability, % at 10 µM | 140,000 compounds, 1.5% hits;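 active = viability at or under a set limit, the compound median less 4 SD, cut at about 6% in these data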
TNAP inh noacc: inhibitors of human TNAP without phosphate acceptor; P05186; purified TNAP, CDP-star luminescence, 30 min; inhibition, % at 20 µM; 200,000 compounds, 0.26% hits; AID 1012;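 active = tissue-nonspecific alkaline phosphatase inhibition above about 50% at 20 µM in the single-dose screen, limit read from the data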
TNAP act hi DEA: activators of human TNAP at high phosphate acceptor concentration; P05186; 200,000 tested, under 10 active; purified TNAP, CDP-star luminescence, 1 M DEA, 30 min; stronger effect = higher value; 0 = EDTA background, 1 = DMSO-only activity; AID 1136; activation factor at 20 µM;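 active = activation factor at least 2 at 20 µM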
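Dosing: 20 µM single point. System: human TNAP. Amount: TNAP 1/800 final. Incubation: 30 min, room temperature. Read-out: TNAP activation factor scaled between EDTA and DMSO control wells. Signal: luminescence from CDP-star hydrolysis. Medium: 1 M DEA, pH 9.8, Mg2+, Zn2+. Control set: EDTA negative control, DMSO positive control.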
L major 1uM: blocks Leishmania major promastigote growth at 1 uM, repeat screen | shares compounds with L major viab | L. major promastigote growth, resazurin fluorescence, 48 h | inhibition, % at 1 µM | 1,100 compounds, 13% hits | AID 1258;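 active = inhibition above about 50% in both repeat tests, limit read from the data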
Large screens that a line does not name were inactive (follow-up assays come after a bar, where shown).

CC(=O)N1CCN(c2ncnc3sc(-c4ccccc4)cc23)CC1	none (no result: PTEN del growth, bCat KO growth)
Fc1cccc(-c2nnn3c2nc(Cl)c2ccccc23)c1	L major viab 98.3 (no result: PTEN del growth, bCat KO growth) | L major 1uM 80.8
Cc1noc(C)c1C(c1ccccc1)S(=O)(=O)c1ccccc1 (stereo not given)	L major viab 84.8 | L major 1uM inactive
CCC(=O)c1ccc(CCCCCC(=O)O)s1	none
CCc1ccccc1Nc1nc2ccccc2n1C	L major viab 57 (no result: PTEN del growth, bCat KO growth) | L major 1uM inactive
CN(c1ccc(O)cc1)c1nc(-c2ccccc2)cs1	L major viab 89 | L major 1uM inactive
COP(=O)(OC)C(Nc1ccc(C)cc1)c1ccc([N+](=O)[O-])cc1 (stereo not given)	none
CCCn1c(C)cc(C(=O)COc2ccc(-c3nnco3)cc2)c1C	none (no result: PTEN del growth, bCat KO growth)
COc1cc2cc(C(c3nnnn3C3CCCC3)N3CCCCC3)c(=O)[nH]c2cc1OC (stereo not given)	none
COc1ccc2c3c(cccc13)NN=C2C	L major viab 101 (no result: TNAP inh hi DEA, PTEN del growth, bCat KO growth, TNAP inh noacc, TNAP act hi DEA) | L major 1uM 98
COc1ccccc1-c1c(C(F)(F)F)oc2cc(OCC(=O)Nc3cc(C)ccc3C)ccc2c1=O	none
CCCCc1nc(SCC(=O)Nc2nnc(CCCC)s2)n[nH]1	none (no result: PTEN del growth, bCat KO growth)
O=C(N/N=C/c1cc(Br)ccc1O)Nc1ccccc1	none
CSc1nnc(Cc2sc(-c3ccccc3)nc2-c2ccccc2)o1	L major viab 93 | L major 1uM inactive
O=C(NCc1ccco1)c1cccc(NS(=O)(=O)c2cccc(F)c2)c1	L major viab 57.5 | L major 1uM inactive
CCOP(=O)(c1ccccc1)c1nc(-c2ccccc2C)oc1N1CCCCC1 (stereo not given)	L major viab 50.3 | L major 1uM inactive
Cc1cccc(C)c1OCC(O)CN1CCN(c2ccccc2)CC1 (stereo not given)	none (no result: PTEN del growth, bCat KO growth)
COc1cccc(C(=O)N(Cc2ccc3c(c2)OCO3)Cc2nc3ccccc3c(=O)[nH]2)c1	L major viab 82 | L major 1uM inactive
COc1ccc(CCNC(=O)C2CCN(Cc3nc(-c4ccccc4F)oc3C)CC2)cc1OC	none
CCCCCOc1ccc(Br)cc1/C(C)=N/NC1=NCCN1	L major viab 100.4, bCat KO growth 3.1 | L major 1uM inactive
CC(=O)C1=C(C)NC(=O)CC1c1ccc(Br)cc1 (stereo not given)	none (no result: PTEN del growth, bCat KO growth)
CCOc1ccc(/C=C/C(=O)Nc2ccc(C(N)=O)cc2)cc1OC	none
CCCCCCCCC[n+]1cccc2c3ccccc3ccc21	L major viab 101, PTEN del growth 1.2, bCat KO growth 1.2 | L major 1uM 101
O=c1oc(-c2ccc(Br)o2)nc2ccccc12	none
c1ccc2sc(N3CCOCC3)nc2c1	none (no result: PTEN del growth)
CC(=O)NC1=NN(C(C)=O)C(C)(c2ccc3ccccc3c2)S1 (stereo not given)	L major viab 60 | L major 1uM inactive
O=C(c1cccc(Br)c1)c1cn(-c2ccccc2)nc1C(=O)c1ccccc1	L major viab 87.7 | L major 1uM inactive
COc1ccc(CC(=O)N2CCN(c3ccccn3)CC2)cc1OC	none
Cc1cccc(NC(=S)NCc2ccccn2)c1	none
CCOC(=O)N1CCC(NC(=O)C2CCN(S(=O)(=O)c3ccc4c(c3)oc(=O)n4C)CC2)CC1	none (no result: PTEN del growth, bCat KO growth)
C=CCNC(=S)NNC(=O)c1ccc(OCCCC)cc1	none
CCOC(=O)c1c(C)oc2ccc(O)c(CN3CCCCC3)c12	L major viab 87.7 | L major 1uM inactive
Cc1ccccc1-c1cc2c(nn1)-c1ccccc1C2=O	L major viab 93, bCat KO growth 3.4 | L major 1uM inactive
Cc1cccc(C)c1-n1nnnc1C1(Nc2ccccc2)CCCCC1	L major viab 100 | L major 1uM inactive
C=CCSC(=S)NC1CCS(=O)(=O)C1 (stereo not given)	L major viab 93.1 | L major 1uM inactive
CN(Cc1ccccc1)C(=O)CCC(=O)N(C)Cc1ccccc1	none

Source: PubChem BioAssay (several laboratories)
